A short description of assay [1]: Her2 expression decrease, cell viability multiplex – SKBR3 breast tumor cells, AlphaScreen, ATP viability, primary screen (AID 461).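 For Her2 level: lower value means less Her2 protein in the cells.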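 For viability: percent of carrier control wells set as 100% viability.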 Particulars: SKBR3 Her2 protein level, 18-24 h, measured here: SKBR3 viability, ATP luminescence, at 10 µM.
Assay [2] deals with Receptor tyrosine-protein kinase erbB-2 (Homo sapiens) (UniProt P04626). Described as above. Particulars: 18-24 h, at 10 µM, stronger effect = lower value.
A short description of assay [3]: reduced viability of SK-BR-3 breast cancer cells – cell-based, 24 h, human, pilot screen (AID 572;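 active = viability at or below 10% of carrier control in both of two separate runs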;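 note: compound exposure lasted between 18 and 24 h rather than exactly 24 h; 100% = carrier-treated control wells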). Particulars: SK-BR-3 viability, CellTiter-Glo luminescence, at 10 µM, stronger effect = lower value. For orientation: Cellular ATP, detected with luciferase, serves as a proxy for viable cell number.
Assay [4] in a line: HUVEC growth inhibition – cell-based, human, primary screen (AID 575;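 active = viability at or below 30% in both replicate assays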;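 note: 100% = median of untreated cell wells with 0.1% DMSO on each plate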). The settings on record: HUVEC proliferation, CellTiter-Glo luminescence, 72 h; at 10 µM; stronger effect = lower value. The procedure, abridged: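 Timing: 72 h treatment at 37 °C; material: HUVEC primary cells; technique: CellTiter-Glo luminescence measuring cellular ATP; controls: vehicle and MePR control wells; measure: percent of median DMSO-control luminescence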

Assay [5] in a line: H69AR cell proliferation blockers – human, duplicate replicates, primary screen (AID 580;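 active = viability at or under a set limit in both replicates, limit being median viability minus 3 SD, cut at about 48% in these data, passing the limit was not always enough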;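 note: 100% = mean luminescence of untreated wells and 0% = no signal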). The settings on record: H69AR lung tumor cells viability, ATP luminescence, 72 h; at 10 µM; stronger effect = lower value.
Assay [6] can be described thus: MRP1 drug-resistance reversers in H69AR cells – cell-based, doxorubicin co-treatment, pilot screen (AID 601;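 active = viability loss from added drug above about 55%, and viability with drug at most 40%, in both replicates, limit read from the data, passing the limit was not always enough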). Particulars: CellTiter-Glo, 72 h, at 10 µM; for differential viability (reversal): stronger effect = higher value.
The nature of assay [7]: yeast transport mutant growth inhibition pilot in 384-well plates, post-Golgi transport modulator project (AID 636; in the data active = inhibition above about 31%). The settings on record: absorbance 615 nm, about 18 h, stronger effect = higher value.
The nature of assay [8]: growth suppression of yeast trafficking mutant, preliminary HTS, modulators of trafficking downstream of Golgi apparatus project, 1536-format plate, OD 615 nm (AID 637; in the data active = inhibition above about 30%). Particulars: yeast transport mutant growth, absorbance 615 nm, 18 h; stronger effect = higher value.
[9] abbreviates: H69AR cells + 2 uM doxorubicin, measured here: viability with 2 uM doxorubicin, stronger effect = lower value.
Where [10] appears, read: H69AR cells, compound alone cytotoxicity.

Active and inactive are the calls of the source.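 Rule for the calls, unless noted: active = Her2 level under about 52% in both replicate screens, with viability over 70% of control (limit read from the data); inconclusive = Her2 under the limit in one screen only, or viability under 70%; inactive = Her2 level above the set limit.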

Receptor tyrosine-protein kinase erbB-2 (Homo sapiens), sequence (P04626 whole entry, looked up): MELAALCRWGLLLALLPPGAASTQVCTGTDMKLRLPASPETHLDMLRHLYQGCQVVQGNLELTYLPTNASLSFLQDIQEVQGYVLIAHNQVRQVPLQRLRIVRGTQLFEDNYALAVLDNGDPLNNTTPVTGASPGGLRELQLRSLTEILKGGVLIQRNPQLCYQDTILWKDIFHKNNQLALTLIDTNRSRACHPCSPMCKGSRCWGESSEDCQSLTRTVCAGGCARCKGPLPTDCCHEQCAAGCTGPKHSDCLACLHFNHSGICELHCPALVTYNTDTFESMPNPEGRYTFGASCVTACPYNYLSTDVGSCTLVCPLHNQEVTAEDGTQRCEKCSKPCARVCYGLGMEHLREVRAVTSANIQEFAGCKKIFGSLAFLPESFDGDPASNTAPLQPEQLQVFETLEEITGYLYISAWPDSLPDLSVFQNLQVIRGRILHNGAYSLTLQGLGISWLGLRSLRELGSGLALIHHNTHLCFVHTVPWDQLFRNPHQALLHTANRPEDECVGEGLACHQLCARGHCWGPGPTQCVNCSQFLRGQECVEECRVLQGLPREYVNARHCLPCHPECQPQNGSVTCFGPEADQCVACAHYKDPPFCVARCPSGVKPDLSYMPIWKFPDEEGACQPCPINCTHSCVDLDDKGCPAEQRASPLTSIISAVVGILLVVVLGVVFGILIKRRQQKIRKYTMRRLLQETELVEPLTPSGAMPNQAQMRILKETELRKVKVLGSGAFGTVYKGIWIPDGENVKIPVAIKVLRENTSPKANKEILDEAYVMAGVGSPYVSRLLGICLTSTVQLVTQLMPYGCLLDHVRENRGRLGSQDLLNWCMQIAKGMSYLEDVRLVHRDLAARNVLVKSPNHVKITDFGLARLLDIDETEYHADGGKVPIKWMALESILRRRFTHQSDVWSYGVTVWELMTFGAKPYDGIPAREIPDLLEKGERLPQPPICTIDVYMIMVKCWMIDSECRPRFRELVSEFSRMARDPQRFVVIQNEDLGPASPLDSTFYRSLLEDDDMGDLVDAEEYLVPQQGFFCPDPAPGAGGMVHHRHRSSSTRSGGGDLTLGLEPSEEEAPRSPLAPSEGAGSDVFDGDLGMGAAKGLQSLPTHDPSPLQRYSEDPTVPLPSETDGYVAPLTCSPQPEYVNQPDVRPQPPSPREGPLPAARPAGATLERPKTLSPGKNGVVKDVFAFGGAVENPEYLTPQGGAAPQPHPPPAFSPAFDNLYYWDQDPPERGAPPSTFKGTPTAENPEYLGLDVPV

As to `CCN1CCN(Cc2ccc(NC(=O)Nc3ccc(SC)cc3)cc2)CC1`, the viability was 97.5% in assay [1]; 97.5% (inactive) in assay [3]; 62% (inactive) in assay [4]; 98.4% (inactive) in assay [5]; 80.1% in assay [6] (setting [9]); 98.4% in assay [6] (setting [10]). Besides, the Her2 level in assay [2] is 82.5% (inactive). Further, the differential viability (reversal) in assay [6] (H69AR cells + 2 uM doxorubicin) was 18.2% (inactive). In addition, the values for the inhibition in assay [7] and in assay [8] were -4.93% (inactive) and 1.94% (inactive), respectively.

Take `COC(=O)Nc1ccc(S(=O)(=O)N2CCN(c3ccc(F)cc3)CC2)cc1`: the viability was 96.5% in assay [1]; 96.5% (inactive) in assay [3]; 86.9% (inactive) in assay [4]; 97.1% (inactive) in assay [5]; 94% in assay [6] (setting [9]); 97.1% in assay [6] (setting [10]). In addition, the Her2 level in assay [2] is 106% (inactive). In assay [6] (H69AR cells + 2 uM doxorubicin), the differential viability (reversal) is 3.18% (inactive). Also, the results for the inhibition in assay [7] and in assay [8] were -4.61% (inactive) and 9.84% (inactive), respectively.

In the case of `Cc1cc(C)c(C#N)c(SCc2[nH]nc3c2C(c2ccccc2)C(C#N)=C(N)O3)n1` (stereo not given), the viability in assay [1] is 93%; in assay [3], 93% (inactive); in assay [4], 85.3% (inactive); in assay [5], 99.7% (inactive); in assay [6] (setting [9]) it was 95.1%; in assay [6] (setting [10]) it was 99.7%. The Her2 level in assay [2] is 80.5% (inactive). Further, the differential viability (reversal) in assay [6] (H69AR cells + 2 uM doxorubicin) was 4.6% (inactive). In addition, the inhibition in assay [7] was -5.33% (inactive); in assay [8], -4.03% (inactive).

With `O=C(NCC1COc2ccccc2O1)c1ccccc1` (stereo not given), the viability in assay [1] is 79%; in assay [3], 79% (inactive); in assay [4], 113% (inactive); in assay [5], 92.9% (inactive); in assay [6] (setting [9]) it was 90.4%; in assay [6] (setting [10]), 92.9%. In assay [2], the Her2 level was 95% (inactive). In assay [6] (H69AR cells + 2 uM doxorubicin), the differential viability (reversal) was 2.58% (inactive). The inhibition in assay [7] is -4.27% (inactive); in assay [8], 0.33% (inactive).

Turning to `CCn1nc(C)c(NC(=O)c2cc(Br)ccc2Cl)c1C`, the viability in assay [1] was 84.5%; in assay [3], 84.5% (inactive); in assay [4], 88.5% (inactive); in assay [5], 94% (inactive); in assay [6] (setting [9]), 79.7%; in assay [6] (setting [10]), 94%. Besides, the Her2 level in assay [2] is 78% (inactive). The differential viability (reversal) in assay [6] (H69AR cells + 2 uM doxorubicin) was 14.3% (inactive). Besides, the inhibition is -4.42% (inactive) in assay [7] and 3.44% (inactive) in assay [8].

For the compound `CCOc1cc(S(=O)(=O)NCc2ccccn2)c(C)cc1C`, the viability was 92.5% in assay [1]; 92.5% (inactive) in assay [3]; 96.8% (inactive) in assay [4]; 100% (inactive) in assay [5]; 94.1% in assay [6] (setting [9]); 100% in assay [6] (setting [10]). The Her2 level in assay [2] is 84.5% (inactive). Moreover, the differential viability (reversal) in assay [6] (H69AR cells + 2 uM doxorubicin) is 6.28% (inactive). The inhibition is -5.53% (inactive) in assay [7] and -4.76% (inactive) in assay [8].

Consider `Cc1nnc(SCc2ccccc2)n1N`, for which the viability in assay [1] was 104%; in assay [3] it was 104% (inactive); in assay [4] it was 103% (inactive); in assay [5], 99.6% (inactive); in assay [6] (setting [9]) it was 98.9%; in assay [6] (setting [10]), 99.6%. For the same compound, the Her2 level in assay [2] is 98% (inactive). The differential viability (reversal) in assay [6] (H69AR cells + 2 uM doxorubicin) was 0.72% (inactive). Further, the inhibition in assay [7] was -0.67% (inactive); in assay [8], -5.32% (inactive).

On to `COc1ccccc1N1CCN(C(=O)c2ccc(S(=O)(=O)N3CCCCCC3)cc2)CC1`, for which the viability is 89.5% in assay [1]; 89.5% (inactive) in assay [3]; 89.4% (inactive) in assay [4]; 85.5% (inactive) in assay [5]; 88% in assay [6] (setting [9]); 85.5% in assay [6] (setting [10]). Further, the Her2 level in assay [2] is 98.5% (inactive). For the same compound, the differential viability (reversal) in assay [6] (H69AR cells + 2 uM doxorubicin) was -2.48% (inactive). The inhibition was -5.73% (inactive) in assay [7] and -3.44% (inactive) in assay [8].

In the case of `N#CCSc1nc2c(c(C3CC=CCC3)c1C#N)CCC2` (stereo not given), the viability in assay [1] is 88.5%; in assay [3], 88.5% (inactive); in assay [4], 63.4% (inactive); in assay [5], 100% (inactive); in assay [6] (setting [9]), 87.2%; in assay [6] (setting [10]), 100%. In assay [2], the Her2 level is 81.5% (inactive). Further, in assay [6] (H69AR cells + 2 uM doxorubicin), the differential viability (reversal) was 12.8% (inactive). Also, the inhibition is -3.07% (inactive) in assay [7] and -1.94% (inactive) in assay [8].

On to `COc1cc(OC)c(OC)cc1CN(C)CCc1ccccn1`, for which the viability is 104% in assay [1]; 104% (inactive) in assay [3]; 96.7% (inactive) in assay [4]; 86.9% (inactive) in assay [5]; 91.8% in assay [6] (setting [9]); 86.9% in assay [6] (setting [10]). In assay [2], the Her2 level was 107% (inactive). Moreover, the differential viability (reversal) in assay [6] (H69AR cells + 2 uM doxorubicin) is -4.87% (inactive). The inhibition in assay [7] is -1.79% (inactive); in assay [8], 7% (inactive).

As for `O=C(NCCCn1ccnc1)c1csc2ccccc12`, the viability was 84.5% in assay [1]; 84.5% (inactive) in assay [3]; 95.4% (inactive) in assay [4]; 97.5% (inactive) in assay [5]; 85.6% in assay [6] (setting [9]); 97.5% in assay [6] (setting [10]). In addition, the Her2 level in assay [2] is 89.5% (inactive). In addition, the differential viability (reversal) in assay [6] (H69AR cells + 2 uM doxorubicin) was 11.9% (inactive). Moreover, the inhibition in assay [7] was -3.03% (inactive); in assay [8] it was 3.67% (inactive).

For `Cn1c(SCC(=O)Nc2ccc3c(c2)oc2ccccc23)nnc1-c1ccccc1`, the viability in assay [1] is 83%; in assay [3], 83% (inactive); in assay [4], 53.1% (inactive); in assay [5], 69.4% (inactive); in assay [6] (setting [9]), 77.1%; in assay [6] (setting [10]) it was 69.4%. The Her2 level in assay [2] is 75.5% (inactive). In assay [6] (H69AR cells + 2 uM doxorubicin), the differential viability (reversal) was -7.74% (inactive). For the same compound, the inhibition is -5.73% (inactive) in assay [7] and 5.9% (inactive) in assay [8].

As to `COc1cc(C2c3c(n[nH]c3C)C(=O)N2c2ccc(Br)cc2)ccc1O` (stereo not given), the viability in assay [1] was 95%; in assay [3], 95% (inactive); in assay [4], 73.9% (inactive); in assay [5], 87.8% (inactive); in assay [6] (setting [9]), 82.2%; in assay [6] (setting [10]), 87.8%. Moreover, the Her2 level in assay [2] was 62.5% (inactive). The differential viability (reversal) in assay [6] (H69AR cells + 2 uM doxorubicin) is 5.68% (inactive). Also, the inhibition was -0.13% (inactive) in assay [7] and -1% (inactive) in assay [8].

On to `CSCCC(NS(=O)(=O)c1ccc2c(c1)oc(=O)n2C)C(=O)NC1CCCCC1` (stereo not given), for which the viability in assay [1] is 91%; in assay [3], 91% (inactive); in assay [4], 87.4% (inactive); in assay [5], 103% (inactive); in assay [6] (setting [9]) it was 90.1%; in assay [6] (setting [10]) it was 103%. For the same compound, in assay [2], the Her2 level is 110% (inactive). For the same compound, the differential viability (reversal) in assay [6] (H69AR cells + 2 uM doxorubicin) is 12.6% (inactive). Moreover, the inhibition in assay [7] is 0.9% (inactive); in assay [8], -3.17% (inactive).

What is called viability is a read-out of living cells in per cent, often relative to untreated cells. Broadly, the inhibition is the change of the read-out against control, counted positive when it falls.
